{
  "source": "ChEMBL document CHEMBL1132147",
  "about": "“2-(2-Phenylcyclopropyl)imidazolines: reversed enantioselective interaction at I(1) and I(2) imidazoline receptors” (J Med Chem, 1999)",
  "key": {"[1]": {"target": "T1, Adrenergic receptor alpha-2 (Rattus norvegicus, UniProt P22086+P19328+P22909)", "T1 sequence (P22086 whole entry)": "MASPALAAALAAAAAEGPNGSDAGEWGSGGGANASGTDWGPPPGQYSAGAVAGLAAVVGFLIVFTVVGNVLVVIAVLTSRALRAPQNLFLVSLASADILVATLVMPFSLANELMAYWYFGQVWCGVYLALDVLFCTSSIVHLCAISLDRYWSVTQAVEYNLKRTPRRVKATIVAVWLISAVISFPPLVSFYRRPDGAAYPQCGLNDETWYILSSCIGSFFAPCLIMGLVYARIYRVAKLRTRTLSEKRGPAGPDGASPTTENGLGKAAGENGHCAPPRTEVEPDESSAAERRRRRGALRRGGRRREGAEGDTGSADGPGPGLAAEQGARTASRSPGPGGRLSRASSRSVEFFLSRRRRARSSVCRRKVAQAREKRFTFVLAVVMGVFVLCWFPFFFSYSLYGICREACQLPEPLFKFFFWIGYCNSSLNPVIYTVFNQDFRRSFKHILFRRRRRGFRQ", "T1 sequence (P19328 whole entry)": "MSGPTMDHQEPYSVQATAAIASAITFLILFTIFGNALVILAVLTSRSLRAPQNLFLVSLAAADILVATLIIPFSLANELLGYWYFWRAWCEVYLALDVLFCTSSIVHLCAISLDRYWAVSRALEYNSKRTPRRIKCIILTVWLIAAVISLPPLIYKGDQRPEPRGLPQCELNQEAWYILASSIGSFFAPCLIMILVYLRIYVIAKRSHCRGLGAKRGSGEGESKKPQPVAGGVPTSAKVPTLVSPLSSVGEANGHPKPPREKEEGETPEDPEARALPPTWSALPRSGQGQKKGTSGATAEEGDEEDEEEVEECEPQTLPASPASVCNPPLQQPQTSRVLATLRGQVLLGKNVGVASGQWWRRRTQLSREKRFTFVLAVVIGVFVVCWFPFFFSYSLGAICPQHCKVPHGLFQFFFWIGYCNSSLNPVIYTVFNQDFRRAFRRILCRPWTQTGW", "T1 sequence (P22909 whole entry)": "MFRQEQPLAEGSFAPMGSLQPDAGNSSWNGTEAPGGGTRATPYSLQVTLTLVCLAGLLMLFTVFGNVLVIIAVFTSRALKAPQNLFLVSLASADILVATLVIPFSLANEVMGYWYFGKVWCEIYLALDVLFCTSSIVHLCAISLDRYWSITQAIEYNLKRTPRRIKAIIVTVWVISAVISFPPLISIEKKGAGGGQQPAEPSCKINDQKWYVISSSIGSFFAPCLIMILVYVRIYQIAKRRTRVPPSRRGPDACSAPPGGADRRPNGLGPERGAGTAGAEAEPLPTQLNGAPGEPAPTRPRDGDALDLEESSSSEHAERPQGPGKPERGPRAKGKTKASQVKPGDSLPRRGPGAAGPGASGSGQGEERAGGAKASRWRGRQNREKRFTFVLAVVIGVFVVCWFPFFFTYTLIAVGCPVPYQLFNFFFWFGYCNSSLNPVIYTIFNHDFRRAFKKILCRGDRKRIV", "experiment": "Displacement of [3H]-clonidine from Alpha-2 adrenergic receptor of rat cortex membranes", "format": "cell membranes, Membrane", "in_short": "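Competition binding using hydrogen oxalate salts of the compounds: [3H]clonidine on rat cortex membranes (α2) or [3H]idazoxan on rabbit kidney membranes (I2). IC50 by nonlinear regression of displacement data, converted to Ki by Cheng–Prusoff and given as pKi ± SEM.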"}, "[2]": {"experiment": "Displacement of [3H]idazoxan from imidazoline receptor I-2 of rabbit kidney membranes"}, "[3]": {"experiment": "Relative binding to I2 and I1 imidazoline receptors […]"}, "[4]": {"experiment": "Relative binding to I2 imidazoline and alpha-2 adrenergic receptors […]"}, "[5]": {"target": "Nischarin (Rattus norvegicus)", "experiment": "Displacement of [125I]p-iodoclonidine from imidazoline receptor I-1 of PC12 cell membranes"}},
  "note": "pKi: −log10 of the molar value.",
  "data": [
    {"compound": "c1ccc([C@@H]2C[C@H]2C2=NCCN2)cc1", "values": [
      {"measurement": "Log Ki", "setting": "[1]", "result": -6.92},
      {"measurement": "Log Ki", "setting": "[2]", "result": -8.22}
    ]},
    {"compound": "c1ccc([C@H]2C[C@@H]2C2=NCCN2)cc1", "values": [
      {"measurement": "Log Ki", "setting": "[1]", "result": -6.62},
      {"measurement": "Log Ki", "setting": "[2]", "result": -6.91}
    ]},
    {"compound": "c1ccc(C2CC2C2=NCCN2)cc1", "note": "(racemic)", "values": [
      {"measurement": "Log Ki", "setting": "[1]", "result": -6.4},
      {"measurement": "Log Ki", "setting": "[2]", "result": -7.64}
    ]},
    {"compound": "c1ccc(C2CC2C2=NCCN2)cc1", "note": "(stereo in doubt; 4a(+/-)) [listing 1 of 2 here]", "values": [
      {"measurement": "Log Ki", "setting": "[1]", "result": -4.53},
      {"measurement": "Log Ki", "setting": "[2]", "result": -6.05}
    ]},
    {"compound": "c1ccc(C2CC2C2=NCCN2)cc1", "note": "(stereo in doubt; 4a(+/-)) [listing 2 of 2 here]", "values": [
      {"measurement": "Ratio", "setting": "[3]", "result": 7},
      {"measurement": "Ratio", "setting": "[4]", "result": 33}
    ]},
    {"compound": "C(=C\\c1ccccc1)/C1=NCCN1", "note": "[TRACIZOLINE]", "values": [
      {"measurement": "Log Ki", "setting": "[1]", "result": -4.85},
      {"measurement": "Ratio", "setting": "[3]", "result": 10},
      {"measurement": "Ratio", "setting": "[4]", "result": 7410},
      {"measurement": "Log Ki", "setting": "[2]", "result": -8.72},
      {"measurement": "pKi", "setting": "[5]", "result": 7.72}
    ]}
  ]
}
